Most compounds without a hit are left out; they make up all but 1.8% or so of the library.
MC4R antagonist – blocks human MC4R cAMP signaling | MC4R-expressing cells, MTII-stimulated cAMP, LANCE TR-FRET | inhibition, % at 6.5 µM | hit rate 0.48% among 360,000;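 active = inhibition above its plate's cutoff, the mean of tested wells on that plate plus 3 SD, cut at about 29% in these data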;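 also: 0% = Melanotan II alone and 100% = Melanotan II plus saturating MCL0020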
Target sequence (P32245 whole entry, looked up): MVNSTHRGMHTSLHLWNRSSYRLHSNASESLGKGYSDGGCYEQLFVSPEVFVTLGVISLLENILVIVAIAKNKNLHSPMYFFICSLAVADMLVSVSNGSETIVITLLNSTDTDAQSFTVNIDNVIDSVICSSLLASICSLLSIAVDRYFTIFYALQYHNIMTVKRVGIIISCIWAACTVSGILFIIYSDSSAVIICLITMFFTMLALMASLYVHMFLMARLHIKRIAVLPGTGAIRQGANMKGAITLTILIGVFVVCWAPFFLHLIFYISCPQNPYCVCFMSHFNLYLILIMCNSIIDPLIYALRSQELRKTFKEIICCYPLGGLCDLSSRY
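Assay system: human MC4R-expressing U2OS cells; reagent: Melanotan II stimulation of cells; dosing: 6.5 µM single dose; timing: compound 30 min, challenge 1 h, detection 1 h; signal: TR-FRET cAMP assay; replicates: one well per compound, no replicates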
MC4R ag barr – agonists of human melanocortin 4 receptor (MC4R) beta-arrestin | P32245 | activation, % at 8.9 µM | hit rate 0.98% among 360,000 | U2OS MC4R beta-arrestin complementation, luminescence; percent of melanotan II response, DMSO zero | AID 540308;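 active = activation above a per-plate cutoff, the mean activation of sample wells on that plate plus 3 SD, cut at about 8% in these data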
TLR4 MyD88 comp – blocks binding of human TLR4 to MyD88; HeLa CL3-4 TLR4/MyD88 BLA complementation, FRET ratio; inhibition, % at 8.4 µM; hit rate 0.18% among 200,000; AID 861; in the data active = inhibition above about 25%;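 also: 0% = vehicle and 100% = reference inhibitor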
NOD2 RIPK2 PPI – blocks binding of human NOD2 to RIPK2 | AID 624267 | inhibition, % at 4.98 µM | hit rate 0.38% among 360,000 | O43353 | CHO BLA complementation NOD2-RIPK2, CCF4 ratio; in the data active = inhibition above about 21%;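 also: 0% = vehicle only and 100% = reference blocker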
TLR9-MyD88 inh – TLR9-MyD88 interaction inhibition; CHO BLA complementation TLR9-MyD88, CCF4 FRET ratio; inhibition, % at 4.98 µM; AID 504734; Q9NR96+Q99836; hit rate 0.21% among 340,000;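 active = inhibition above the mean over all tested compounds plus 3 SD, cut at about 21% in these data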;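 also: 0% = DMSO only wells and 100% = clavulanate BLA inhibitor control wells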
TLR9-MyD88 conf – TLR9-MyD88 interaction inhibition, confirmation; shares compounds with TLR9-MyD88 inh; CHO TLR9/MyD88 BLA complementation, CCF4 FRET ratio; inhibition, % at 4.98 µM; hit rate 51% among 680; AID 540250;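 active = mean inhibition across three repeats above about 21% taken from the earlier screen, limit read from the data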;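 also: blue over green emission ratio reports constitutive TLR9 MyD88 association via BLA complementation; 0% = DMSO vehicle wells and 100% = clavulanate BLA inhibitor wells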
BLA counter-1 – counter-screen for TLR9-MyD88 inhibitors: non-selective beta-lactamase inhibitors; shares compounds with TLR9-MyD88 inh; AID 540251; CHO-BLA cells, CCF4 FRET ratio, BLA reporter; hit rate 7% among 680; inhibition, % at 4.98 µM;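 active = mean inhibition above a 50% cutoff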;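 also: counterscreen of TLR9-MyD88 hits on CMV-driven BLA in CHO-K1 cells; 0% = DMSO alone and 100% = clavulanate blocking BLA; higher means less blue over green ratio so more BLA blockade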
TLR9 CHO tox – CHO cell toxicity counter-screen for TLR9-MyD88 inhibitors | inhibition, % at 4.98 µM | shares compounds with TLR9-MyD88 inh | TLR9-MyD88 CHO cells cytotoxicity, luminescence | hit rate 39% among 680; in the data active = inhibition above about 11%
NOD2-RIPK2 conf – NOD2-RIPK2 interaction inhibition confirmed; inhibition, % at 4.98 µM; hit rate 70% among 1,200; shares compounds with NOD2 RIPK2 PPI; CHO cells, NOD2-RIPK2 BLA complementation, CCF4 FRET; AID 624370;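 active = mean inhibition across replicates above a set limit taken from the earlier primary screen, cut at about 21% in these data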;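 also: 0% = DMSO-only wells and the high end = clavulanate BLA-blocked wells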
BLA counter-2 – hits BLA reporter in NOD2-RIPK2 inhibitor counterscreen. inhibition, % at 4.98 µM. hit rate 57% among 1,200. shares compounds with NOD2 RIPK2 PPI. CHO BLA reporter, CCF4 FRET ratio. AID 624371;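 active = mean inhibition above the low-control mean inhibition plus three low-control SD, cut at about 11% in these data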;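 also: 0% = DMSO only wells and 100% = clavulanate high control wells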
An asterisk follows results filed as active.

How did O=c1oc2c(O)cccc2cc1-c1nc2ccccc2[nH]1 do in these assays?
MC4R antagonist: -10; MC4R ag barr: 3; NOD2 RIPK2 PPI: 58*; TLR9-MyD88 inh: 54*; TLR9-MyD88 conf: 45*; BLA counter-1: 54*; TLR9 CHO tox: 9; NOD2-RIPK2 conf: 73*; BLA counter-2: 79*

How did Cc1noc(C)c1S(=O)(=O)Nc1ccc2c(c1)C(=O)N([C@@H](C)CO)C[C@H](C)[C@@H](CN(C)Cc1ccc(C(F)(F)F)cc1)OCCCC[C@H](C)O2 do in these assays?
MC4R antagonist: 20; MC4R ag barr: 2; NOD2 RIPK2 PPI: -1; TLR9-MyD88 inh: -17

Results for CCOc1ccc(C(C(=O)NC2CCCCC2)N(C(=O)c2csnn2)C2CC2)cc1 (centres undefined) ?
MC4R antagonist: 0; MC4R ag barr: 3; NOD2 RIPK2 PPI: -11; TLR9-MyD88 inh: 9

How did O=C(NCc1cc(C(F)(F)F)ccc1Cl)c1cccc2c1C(=O)c1ccc(N3CCC(N4CCCCC4)CC3)cc1S2(=O)=O do in these assays?
MC4R antagonist: 5; MC4R ag barr: 3; NOD2 RIPK2 PPI: 61*; TLR9-MyD88 inh: 47*; TLR9-MyD88 conf: 43*; BLA counter-1: 52*; TLR9 CHO tox: 24*; NOD2-RIPK2 conf: 69*; BLA counter-2: 68*

How did CCN1CCN(C(c2cccc(OC)c2)c2sc3nc(C)nn3c2O)CC1 (centres undefined) do in these assays?
MC4R antagonist: -1; MC4R ag barr: -1; TLR4 MyD88 comp: -9; NOD2 RIPK2 PPI: -8; TLR9-MyD88 inh: 6

How did COc1ccc(-c2noc(CCC(=O)Nc3cccc(C)c3)n2)cc1 do in these assays?
MC4R antagonist: 7; MC4R ag barr: -1; TLR4 MyD88 comp: -12; NOD2 RIPK2 PPI: 7; TLR9-MyD88 inh: 0

Results for CCCCNc1ccc2c3c(cccc13)C(=O)N(CCCC)C2=O ?
MC4R antagonist: 14; MC4R ag barr: 3; NOD2 RIPK2 PPI: 63*; TLR9-MyD88 inh: 67*; TLR9-MyD88 conf: 50*; BLA counter-1: 49; TLR9 CHO tox: 11*; NOD2-RIPK2 conf: 77*; BLA counter-2: 79*

How did COc1cc(C(=O)N2Cc3cc4ccccc4nc3C2C)cc(OC)c1OC (centres undefined) do in these assays?
MC4R antagonist: 13; MC4R ag barr: -2; NOD2 RIPK2 PPI: -13; TLR9-MyD88 inh: -11

Results for Cn1c(=O)[nH]c(=O)c2c1nc([N+](=O)[O-])n2Cc1ccccc1 ?
MC4R antagonist: -7; MC4R ag barr: 1; NOD2 RIPK2 PPI: 59*; TLR9-MyD88 inh: 22*; TLR9-MyD88 conf: 26*; BLA counter-1: 10; TLR9 CHO tox: 99*; NOD2-RIPK2 conf: 31*; BLA counter-2: 7

What do the screens show for `O=C1CC(Sc2nnnn2-c2ccccc2)C(=O)N1c1cccc(Cl)c1` (centres undefined)?
MC4R antagonist: 27; MC4R ag barr: 0; TLR4 MyD88 comp: 5; NOD2 RIPK2 PPI: 57*; TLR9-MyD88 inh: 22*; TLR9-MyD88 conf: 11; BLA counter-1: 3; TLR9 CHO tox: 98*; NOD2-RIPK2 conf: 58*; BLA counter-2: 12*

How did O=C(O)COc1ccc(/C=C/C(=O)c2ccc3ccccc3c2)cc1 do in these assays?
MC4R antagonist: -6; MC4R ag barr: -3; NOD2 RIPK2 PPI: -6; TLR9-MyD88 inh: 0

How did O=C(CCc1nc2ccccc2c(=O)[nH]1)OCc1cccc(C(F)(F)F)c1 do in these assays?
MC4R antagonist: 5; MC4R ag barr: 4; TLR4 MyD88 comp: 3; NOD2 RIPK2 PPI: 5; TLR9-MyD88 inh: 4

Results for CS(=O)(=O)c1ncc(Cl)c(C(=O)Nc2ccc3ccccc3c2)n1 ?
MC4R antagonist: -12; MC4R ag barr: -5; TLR4 MyD88 comp: 15; NOD2 RIPK2 PPI: 79*; TLR9-MyD88 inh: 45*; TLR9-MyD88 conf: 51*; BLA counter-1: 31; TLR9 CHO tox: 99*; NOD2-RIPK2 conf: 72*; BLA counter-2: 41*

Results for CC(=O)Nc1ccc2c(=O)n(-c3ccccc3)sc2c1 ?
MC4R antagonist: 9; MC4R ag barr: -2; NOD2 RIPK2 PPI: 31*; TLR9-MyD88 inh: 28*; TLR9-MyD88 conf: 25*; BLA counter-1: 3; TLR9 CHO tox: 92*; NOD2-RIPK2 conf: 40*; BLA counter-2: 11*

Results for C=CCSc1nnc(NC(=O)c2nc(SCC)ncc2Cl)s1 ?
MC4R antagonist: 6; MC4R ag barr: -1; TLR4 MyD88 comp: -7; NOD2 RIPK2 PPI: -4; TLR9-MyD88 inh: 3

What do the screens show for `O=C(COC(=O)c1nc(Cl)ccc1Cl)c1ccc[nH]1`?
MC4R antagonist: 19; MC4R ag barr: 5; NOD2 RIPK2 PPI: -7; TLR9-MyD88 inh: 3

Results for NS(=O)(=O)c1ccc(O)c(N2C(=O)c3cccc4c(C(=O)c5ccccc5)ccc(c34)C2=O)c1 ?
TLR4 MyD88 comp: 15

Results for CCS(=O)(=O)c1ncc(Cl)c(C(=O)Nc2ccc(C)cc2)n1 ?
MC4R antagonist: 0; MC4R ag barr: 0; NOD2 RIPK2 PPI: 61*; TLR9-MyD88 inh: 45*; TLR9-MyD88 conf: 42*; BLA counter-1: 36; TLR9 CHO tox: 95*; NOD2-RIPK2 conf: 65*; BLA counter-2: 38*

How did COc1ccc(/C=N/Nc2cc(C)nc3ccccc23)cc1 do in these assays?
MC4R antagonist: 1; MC4R ag barr: 2; NOD2 RIPK2 PPI: 11; TLR9-MyD88 inh: 0

How did CC(C)CN(C(=O)COC(=O)c1cccnc1Cl)c1c(N)n(Cc2ccccc2)c(=O)[nH]c1=O do in these assays?
MC4R antagonist: 4; MC4R ag barr: -1; NOD2 RIPK2 PPI: -1; TLR9-MyD88 inh: 4

What do the screens show for `CCCc1cc(C(=O)Nc2cnn(Cc3ccc(F)cc3)c2)no1`?
MC4R antagonist: 18; MC4R ag barr: -1; NOD2 RIPK2 PPI: -7; TLR9-MyD88 inh: -7

How did COc1ccc(NC(=O)Nc2cccc3[nH]c([C@@H]4O[C@H](CO)[C@@H](O)[C@H](O)[C@H]4O)nc23)cc1OC1CCCC1 do in these assays?
MC4R antagonist: 18; MC4R ag barr: -4; NOD2 RIPK2 PPI: -5

Results for O=C(CC[C@H]1O[C@@H](n2cnc3c(NC(=O)c4ccccc4)ncnc32)[C@H](O)[C@@H]1O)NCCCN1CCCC1=O ?
NOD2 RIPK2 PPI: 3

Results for COc1ccc2nc(NC(=O)C3CCCN(S(=O)(=O)c4cccc5nonc45)C3)sc2c1 (centres undefined) ?
MC4R antagonist: 13; MC4R ag barr: 0; TLR4 MyD88 comp: -2; NOD2 RIPK2 PPI: -7; TLR9-MyD88 inh: 3

Source: PubChem (The Scripps Research Institute Molecular Screening Center)
